Screening results from PubChem BioAssay.
PGC1a Ac signal: compounds raising PGC1a acetylation signal, primary screen, PGC1a modulator project, cell-based, U2OS, AlphaScreen, signal-increasing mode; 350,000 tested, 0.21% active; overnight; activation, % at 15.6 µM;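 active means every replicate reaching activation of at least 50%, whatever the mean replicate activation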;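 further: hits raise the AlphaScreen acetylation signal above neutral controls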
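Incubation: overnight compound treatment, 37 °C. System: U2OS cells transduced with flag-tagged PGC1a and GCN5 acetyltransferase. Detection: AlphaScreen lysate read. Compound: single-point compound dosing.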
Each line names hits and unclear results; the compound was inactive in the other large screens. The list is a sample of the results.

O=C(NCc1ccc2c(c1)OCO2)C1CCN(S(=O)(=O)c2cccs2)CC1	PGC1a Ac signal 83.0
CCOc1ccccc1OCCn1nnc2ccccc21	PGC1a Ac signal 53.2
COCC(=O)Nc1ccc2c(c1)OC[C@@H](C)N(C(=O)c1ccccn1)C[C@@H](C)[C@@H](OC)CN(C)C2=O	none
CC(C)NC(=O)NCC[C@@H]1CC[C@H](NS(=O)(=O)c2ccc(-c3ccccc3)cc2)[C@@H](CO)O1	PGC1a Ac signal 65.0
CN(C)CCCNC(=O)CC1C[C@H](C(=O)N2CCCCC2)[C@@]2(CCc3ccccc3)c3[nH]c4ccccc4c3CCN2C1=O (stereo partly specified)	PGC1a Ac signal 99.0
C[C@H]1CN([C@@H](C)CO)C(=O)c2cc(C#Cc3ccccc3)cnc2O[C@@H]1CN(C)C(=O)c1ccccc1F	none
O=C(Cc1cccs1)N/N=C/C(Br)=C/c1ccccc1	PGC1a Ac signal 80.9
COc1cccc(-c2ccc(C3[C@@H]4CN(Cc5cccc(F)c5)C[C@H]3N4)cc2)c1 (stereo partly specified)	none
O=C(CSc1nc2cc(Cl)ccc2s1)NCC1CCCO1 (stereo unspecified)	none
CCN1CCN(C(=O)c2c(-c3c(F)cccc3Cl)noc2C)CC1	PGC1a Ac signal 71.2
COc1ccc(C(=O)Sc2nncc3ccccc23)cc1	none
COc1ccc(NC(=O)/C(Cl)=C(/Cl)S(=O)Cc2ccc(Cl)cc2)cn1 (stereo unspecified)	none
C[C@@H]1CN([C@@H](C)CO)C(=O)CCCn2nncc2CO[C@H]1CN(C)CC1CCCCC1	none
Cc1cccn2c(=O)c3cc(C(=O)NCc4ccco4)c(=N)n(CCc4ccccc4)c3nc12	none
CC(C)c1ccc(-c2nnn(CC(=O)N3CCCCC3)n2)cc1	none
C[C@H](CO)N1C[C@H](C)[C@H](CN(C)S(=O)(=O)c2cn(C)cn2)OCCCC[C@H](C)Oc2ccc(NC(=O)Nc3cccc4ccccc34)cc2C1=O	none
Cc1ccccc1-c1ccc(C2[C@@H]3CN(C(=O)Nc4cccc(F)c4)C[C@H]2N3)cc1 (stereo partly specified)	PGC1a Ac signal 55.6
NC(=O)C1CCN(C2=C(Cl)C(=O)c3ccccc3C2=O)CC1	PGC1a Ac signal 66.1
O=C(NCc1ccc2c(c1)OCO2)c1nc(S(=O)(=O)Cc2ccccc2)ncc1Cl	PGC1a Ac signal 73.7
CC(C)(C)NC(=O)Cn1nnc(-c2ccc(OCc3c(F)cccc3Cl)cc2)n1	PGC1a Ac signal 65.6
N#Cc1ccccc1S(=O)(=O)N1CCN(Cc2cc3c(cc2Br)OCCO3)CC1	PGC1a Ac signal 105.2
COc1ccc(-n2c(SCC#N)nnc2-c2cccnc2)cc1	none
C[C@@H]1CN([C@H](C)CO)C(=O)c2cc(C#Cc3cccc(F)c3)cnc2O[C@H]1CN(C)CC1CCCC1	PGC1a Ac signal 58.1
O=P(CCCCCCCCCP(=O)(c1ccccc1)c1ccccc1)(c1ccccc1)c1ccccc1	none
COc1ccc(S(=O)(=O)N(C)C[C@@H]2Oc3cc(C#CC4CC4)ccc3S(=O)(=O)N([C@@H](C)CO)C[C@@H]2C)cc1	PGC1a Ac signal 136.3
O=C(O)CSCC(=O)NCc1ccc(Cl)cc1Cl	none
COc1ccccc1N=C1NC(=O)/C(=C/c2ccc(N(C)C)cc2)S1	PGC1a Ac signal 55.0
Cc1cc(C)nc(NC(=O)NS(=O)(=O)Nc2ccc(Br)cn2)n1	none
CC(NC1c2ccccc2-c2ccccc21)c1ccccc1 (stereo unspecified)	none
O=C(OCCCN1CCCCC1)c1ccc(O)cc1	none
COc1ccc(S(=O)(=O)N(C)C[C@H]2Oc3ccc(NC(=O)CCN4CCOCC4)cc3C(=O)N([C@@H](C)CO)C[C@@H]2C)cc1	none
CC(=O)NC(c1cccc(F)c1)c1nc(-c2cccc(C(C)C)c2)cs1 (stereo unspecified)	none
CN(C)CCCN(C(=O)CCOc1ccccc1)c1nc2ccc(F)cc2s1	none
COc1cc(CN2C[C@@H]3N[C@H](C2)C3c2ccc(-c3ccccc3C)cc2)cc(OC)c1 (stereo partly specified)	none
O=C(CCl)N=c1sccn1Cc1ccc(Cl)cc1Cl	none
CCOC(=O)C(=Cc1ccc(OCc2ccc([N+](=O)[O-])cc2)c(OC)c1)C(=O)OCC	none
CO[C@@H]1CN(C)C(=O)c2ccc(NC(=O)Nc3c(C)noc3C)cc2OC[C@H](C)N(CC2CC2)C[C@@H]1C	none
Cc1ccc(-c2ccc3c(c2)O[C@@H](CN(C)C(=O)C2CCCCC2)[C@H](C)CN([C@H](C)CO)S3(=O)=O)cc1	none
COc1cnc(-c2ccccn2)nc1Sc1ccc(C)cc1	none
CCC(=O)Nc1nnc(SCCOC)s1	none
Cc1cc(C)nc(NC(=O)c2c(-c3ccccc3Cl)noc2C)n1	PGC1a Ac signal 77.5
O=C(Nc1ccc(F)cc1)N1CC(=O)N2[C@@H](CO)[C@@H](c3ccc(-c4ccccc4)cc3)[C@@H]2C1	none
CN(C)CCOc1ccc(/C(=C(/CCCl)c2ccccc2)c2ccccc2)cc1	PGC1a Ac signal 108.8
Cc1c(C(=O)Nc2ccc3c(c2)OCCO3)sc2nc(-c3ccccc3)cn12	PGC1a Ac signal 61.9
Oc1ccc(C2CNCCc3c2cc(O)c(O)c3Cl)cc1 (stereo unspecified)	none
C[C@@H]1CN([C@@H](C)CO)C(=O)c2cc(C#CCN(C)C)cnc2O[C@H]1CN(C)Cc1ccc(F)cc1	none
CC1(C)CC(NC(=S)NC(=O)c2cc(Br)ccc2Cl)CC(C)(C)N1	PGC1a Ac signal 225.6
C/C(CC(=O)Nc1ccccc1Br)=N\NC(=O)C(=O)N1CCCC1	none
CCC(=O)N(C)C[C@@H]1Oc2cc(C#Cc3cccnc3)ccc2S(=O)(=O)N([C@H](C)CO)C[C@H]1C	none
COc1ccc(C(=O)Nc2cccc(NC(=O)c3ccc(OC)c(OC)c3)n2)cc1OC	none
NS(=O)(=O)c1cccc(NC(=O)CSc2ccccn2)c1	none
COCC#Cc1cnc2c(c1)C(=O)N([C@H](C)CO)C[C@@H](C)[C@@H](CN(C)C(=O)c1cccnc1)O2	none
C[C@H]1CN([C@@H](C)CO)S(=O)(=O)c2ccc(Br)cc2O[C@@H]1CN(C)S(=O)(=O)c1ccccc1F	PGC1a Ac signal 64.4
C[C@H](CO)N1C[C@H](C)[C@H](CN(C)C(=O)NC2CCCCC2)Oc2cc(C#Cc3ccc(F)cc3)ccc2S1(=O)=O	none
Cc1nn(CC(=O)Nc2ccc(C(C)C)cc2)c(C)c1[N+](=O)[O-]	none
Cc1cc(C)n(C/C=C/Cn2nc(C)cc2C)n1	none
O=C(Cn1ncc(Cl)c(Cl)c1=O)N1CCN(S(=O)(=O)c2ccc3ccccc3c2)CC1	none
O=C(OCc1nc(-c2ccccc2)oc1COC(=O)c1ccco1)c1ccco1	none
O=C(c1ccco1)N1N=C(c2ccc(Cl)cc2)CC1(O)C(F)(F)F (stereo unspecified)	none
COc1cccc(CN2C[C@@H]3N[C@H](C2)C3c2ccc(-c3cccc(C#N)c3)cc2)c1 (stereo partly specified)	PGC1a Ac signal 79.3
O=C(C1CCCO1)N1CCN(Cc2c(O)ccc3ccccc23)CC1 (stereo unspecified)	PGC1a Ac signal 190.7
COc1ccc(CCNc2ccc(C(CC(N)=O)NC(=O)c3cc(C)cc(C)c3)cc2[N+](=O)[O-])cc1 (stereo unspecified)	none
S=C1NC2=C(CCCC2=C2SCCS2)C(c2ccccc2)N1 (stereo unspecified)	none
COc1cccc2sc(Nc3nc(-c4ccccn4)cs3)nc12	PGC1a Ac signal 60.1
